Measured values published in article PMC3747510 (Scientific Reports, 2013).
Residue numbers refer to the chain shown, from its start. In brackets after ≈: the same amount, converted by molar mass. Like-named read-outs stand apart in the source and are kept apart here.

What was measured:
SpLeuRS-MmLinker = test: Aminoacylation by SpLeuRS-MmLinker chimeric mutant; type: biochemical, Streptococcus pneumoniae; settings: 50 μM ZCL039
Outline: (§1)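 Aminoacylation at 37°C, started with 4 mM ATP. Point mutants were made by site-directed mutagenesis. The MmLinker chimera has CP1 Lys226–Thr411 replaced by a nonapeptide. Means of three independent experiments.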

SpLeuRS [1] = molecular target: T1, SpLeuRS (Streptococcus pneumoniae serotype 4, UniProt Q97SS0); test: Inhibitory kinetics of SpLeuRS aminoacylation; type: biochemical; settings: for Ki: 2 nM SpLeuRS
T1 sequence (Q97SS0 1-833): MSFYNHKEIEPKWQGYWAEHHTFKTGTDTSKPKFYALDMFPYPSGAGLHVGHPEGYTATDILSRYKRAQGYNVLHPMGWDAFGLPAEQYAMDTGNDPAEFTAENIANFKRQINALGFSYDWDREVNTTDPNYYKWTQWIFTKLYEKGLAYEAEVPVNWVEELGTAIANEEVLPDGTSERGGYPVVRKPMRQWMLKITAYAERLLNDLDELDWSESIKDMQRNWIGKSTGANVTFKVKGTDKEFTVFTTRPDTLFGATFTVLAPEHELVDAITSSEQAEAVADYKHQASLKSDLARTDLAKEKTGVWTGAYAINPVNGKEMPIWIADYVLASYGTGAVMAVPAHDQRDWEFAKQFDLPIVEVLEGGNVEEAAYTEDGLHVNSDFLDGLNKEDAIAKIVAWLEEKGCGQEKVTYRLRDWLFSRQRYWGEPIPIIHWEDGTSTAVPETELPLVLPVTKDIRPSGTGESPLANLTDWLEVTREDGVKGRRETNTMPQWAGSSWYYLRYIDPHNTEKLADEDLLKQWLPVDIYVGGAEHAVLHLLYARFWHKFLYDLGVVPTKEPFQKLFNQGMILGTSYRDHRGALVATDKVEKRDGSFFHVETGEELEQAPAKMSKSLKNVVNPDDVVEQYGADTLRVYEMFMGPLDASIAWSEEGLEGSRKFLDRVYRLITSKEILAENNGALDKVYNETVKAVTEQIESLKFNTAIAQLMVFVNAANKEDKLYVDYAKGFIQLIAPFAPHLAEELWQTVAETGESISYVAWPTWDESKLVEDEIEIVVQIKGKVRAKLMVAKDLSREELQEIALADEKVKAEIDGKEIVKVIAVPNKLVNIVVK
Outline: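 Test compound at 0, 2 or 8 μM. Substrate-velocity data were linearized by reciprocal fitting into Lineweaver-Burk plots to derive kinetic constants and inhibition mode.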

E. coli = test: Broth microdilution MIC, E. coli; type: cell-based; settings: Escherichia coli
Outline: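 Broth microdilution per CLSI M7-A7 in Mueller Hinton broth. About […] E. coli was exposed to serial test-compound dilutions for 24 h at 37°C. MIC was the lowest concentration suppressing visible growth. Ampicillin was used to monitor susceptibility.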

SpLeuRS D344A = molecular target: T2, SpLeuRS D344A (Streptococcus pneumoniae serotype 4, UniProt Q97SS0, D344A); test: Aminoacylation by SpLeuRS D344A mutant; type: biochemical; settings: 50 μM ZCL039
T2 sequence (Q97SS0 1-833 D344A): T1 sequence (Q97SS0 1-833) with D344A
Outline: as §1

SpLeuRS [2] = molecular target: T1, SpLeuRS; test: ATP-PPi exchange; type: biochemical; settings: 200 μM ZCL039
Outline: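 Leucine activation (ATP-PPi exchange) at 37°C with 10 nM N-His6 SpLeuRS, expressed in E. coli BL21(DE3) and Ni-NTA purified. Run with or without test compound in DMSO. The [32P]ATP formed was separated and counted. Means of three independent experiments.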

Human cytosolic LeuRS = Human cytosolic LeuRS (Homo sapiens, UniProt Q9P2J5); test: Aminoacylation inhibition; type: biochemical
Outline: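 Human cytosolic or mitochondrial LeuRS, expressed in E. coli. Aminoacylation run at 30°C. At least six test-compound concentrations were tested, with enzyme amount set to form 10 pmol Leu-tRNALeu in 5 min. IC50 was taken from a fitted dose-response curve, as the mean of at least two independent experiments.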

Sequence of Human cytosolic LeuRS (Q9P2J5 whole entry): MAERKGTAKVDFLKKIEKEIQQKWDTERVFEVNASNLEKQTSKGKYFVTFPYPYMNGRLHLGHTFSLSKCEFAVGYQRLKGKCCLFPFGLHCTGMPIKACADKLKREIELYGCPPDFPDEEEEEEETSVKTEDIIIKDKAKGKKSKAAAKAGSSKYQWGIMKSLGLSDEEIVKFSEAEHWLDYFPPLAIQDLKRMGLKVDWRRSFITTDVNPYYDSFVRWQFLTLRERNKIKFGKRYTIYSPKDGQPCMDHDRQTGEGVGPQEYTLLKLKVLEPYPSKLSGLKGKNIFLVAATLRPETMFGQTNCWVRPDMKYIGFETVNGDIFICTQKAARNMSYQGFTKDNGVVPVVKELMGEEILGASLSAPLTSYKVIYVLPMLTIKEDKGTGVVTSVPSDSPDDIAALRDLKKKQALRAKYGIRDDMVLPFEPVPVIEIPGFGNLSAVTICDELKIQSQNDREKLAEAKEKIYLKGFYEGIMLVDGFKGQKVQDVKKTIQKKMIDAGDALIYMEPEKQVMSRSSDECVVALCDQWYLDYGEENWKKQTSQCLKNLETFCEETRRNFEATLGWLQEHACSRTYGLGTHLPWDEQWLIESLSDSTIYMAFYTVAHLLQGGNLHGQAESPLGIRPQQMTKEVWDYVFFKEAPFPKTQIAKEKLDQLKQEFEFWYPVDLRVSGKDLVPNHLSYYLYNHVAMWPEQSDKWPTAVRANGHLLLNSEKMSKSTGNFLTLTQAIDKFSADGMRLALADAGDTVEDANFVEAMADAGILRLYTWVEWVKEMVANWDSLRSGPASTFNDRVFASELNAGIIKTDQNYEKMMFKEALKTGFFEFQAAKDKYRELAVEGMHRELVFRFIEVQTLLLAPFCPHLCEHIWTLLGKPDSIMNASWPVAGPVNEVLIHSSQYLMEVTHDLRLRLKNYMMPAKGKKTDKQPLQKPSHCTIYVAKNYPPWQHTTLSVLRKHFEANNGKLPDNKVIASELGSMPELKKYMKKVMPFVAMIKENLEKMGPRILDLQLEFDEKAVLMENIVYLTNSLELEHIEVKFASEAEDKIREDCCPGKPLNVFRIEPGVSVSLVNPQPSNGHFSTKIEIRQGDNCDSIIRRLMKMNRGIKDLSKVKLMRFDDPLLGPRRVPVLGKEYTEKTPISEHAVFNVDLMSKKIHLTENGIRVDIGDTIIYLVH

`OB1OCc2ccc(C(O)c3ccccc3)cc21` (stereo not drawn) [ZCL039, [6-(1-phenyl-1-hydroxylmethyl)]-1,3-dihydro-1-hydroxy-2,1-benzoxaborole] was tested, and the “Effect on tRNA charging activity of SpLeuRS-MmLinker” value (SpLeuRS-MmLinker) was “not affected”, the “kcat of SpLeuRS, substrate ATP” value (SpLeuRS [1]; +2 μM ZCL039) was 6.35 ± 0.65 s⁻¹ and the “kcat of SpLeuRS, substrate Leu” value (SpLeuRS [1]; +2 μM ZCL039) was 6.44 ± 0.55 s⁻¹. The “kcat of SpLeuRS, substrate SptRNALeu” value (SpLeuRS [1]; +2 μM ZCL039) was 6.62 ± 0.48 s⁻¹, the “kcat of SpLeuRS, substrate ATP” value (SpLeuRS [1]; +8 μM ZCL039) was 2.80 ± 0.32 s⁻¹ and the “kcat of SpLeuRS, substrate Leu” value (SpLeuRS [1]; +8 μM ZCL039) was 2.61 ± 0.16 s⁻¹. For the same compound, the “kcat of SpLeuRS, substrate SptRNALeu” value (SpLeuRS [1]; +8 μM ZCL039) was 2.89 ± 0.24 s⁻¹, the Ki (SpLeuRS [1]; substrate ATP) was 2630 ± 260 nM and the Ki (SpLeuRS [1]; substrate Leu) was 2650 ± 220 nM. The “Mode of inhibition with respect to ATP and Leu” value (SpLeuRS [1]; Km unaffected, maximum rates decreased) was “noncompetitive”, the “Mode of inhibition with regard to tRNALeu” value (SpLeuRS [1]; apparent Km and rate both reduced) was “uncompetitive” and the MIC (E. coli; 24 h, read-out: MIC, Bacteria, E. coli) was 60 µg/mL (≈ 250 µM). For the same compound, the MIC (E. coli; read-out: MIC, E. coli strains containing pET30a) was 60 µg/mL (≈ 250 µM), the “Effect of D344A mutation on sensitivity of SpLeuRS to ZCL039” value (SpLeuRS D344A) was “reduced the sensitivity” and the “Effect on PPi exchange activity of SpLeuRS” value (SpLeuRS [2]) was “not affected”. The IC50 (Human cytosolic LeuRS) was > 250000 nM, the “Fold more sensitivity of SpLeuRS than human cytosolic LeuRS” value (Human cytosolic LeuRS; aminoacylation) was “over 150 fold” and the “Fold less sensitive than SpLeuRS” value (Human cytosolic LeuRS; human cytosolic and mitochondrial LeuRSs vs SpLeuRS) was “approximately 150 fold”.
